One assay deals with HCT-116. The experiment in a line: Antiproliferative activity against human HCT116 cells after 48 hrs by MTT assay. To be noted: HCT-116, 48 h. In kind it is functional, cell-based. In a few lines:
(§1)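 Cells were seeded at 8×10^3 per well in RPMI-1640 with 10% heat-inactivated FBS. They were treated for 48 h at 37 °C, 5% CO2 with 20, 200, 400 or 1000 μM analogue, or DMSO vehicle. MTT (5 mg/mL solution) was added for 4 h, and absorbance was read at 570 nm. Viability was taken relative to vehicle control, as means ± SD of three independent experiments.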

Another assay concerns K562. Description: Antiproliferative activity against human K562 cells after 48 hrs by MTT assay. In kind it is functional, cell-based. To be noted: K562, 48 h. In a few lines:
as §1

In a further assay the test system is B16. Description: Antimigratory activity against mouse B16 cells at 6.25 to 12.5 uM after 48 hrs by wound healing assay. Format: functional, cell-based. In a few lines:
(§2)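 Near-confluent monolayers (1.5×10^5 cells per well, RPMI-1640 with 10% FBS) were scratched with a pipette tip and washed twice with serum-free medium. They were then exposed for 48 h to analogue in fresh FBS-containing medium, with DMSO medium as control. Wounds were photographed, and migration was expressed as % of 0 h (wound width at endpoint/width at 0 h). Done in triplicate.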

The subject of another assay is HCCLM3. The experiment in a line: Antimigratory activity against human HCCLM3 cells at 50 uM after 48 hrs by wound healing assay. In kind it is functional, cell-based. Summed up:
as §2

In a further assay the test system is B16-F10. The experiment in a line: Antimigratory activity against mouse B16F10 cells at 6.25 to 12.5 uM after 12 hrs by wound healing assay.

Active and inactive are the calls of the source. The rule behind the calls is not given here.

Regarding `CCCCCCCCCCCCC/C=C/[C@@H](O)[C@H](CO[C@H]1O[C@H](CO[C@]2(C(=O)O)C[C@H](O)[C@@H](NC(C)=O)[C@H]([C@H](O)[C@H](O)CO)O2)[C@@H](O)[C@H](O)[C@@H]1O)NC(=O)CCCCCCCCCCCCCCCCC`, the IC50 with HCT-116 is 64.2 µM; in the assay with K562, 160 µM. In addition, the result with B16 and in the assay with B16-F10 was Active. The outcome with HCCLM3 was inactive.

On to `CCCCCCCCCCCCC/C=C/[C@@H](O)[C@H](CO[C@@H]1O[C@H](CO[C@]2(C(=O)O)C[C@H](O)[C@@H](NC(C)=O)[C@H]([C@H](O)[C@H](O)CO)O2)[C@H](O)[C@H](O)[C@H]1O)NC(=O)CCCCCCCCCCCCCCCCC`, for which the values for the IC50 in the assay with HCT-116 and with K562 were 86.2 µM and 396 µM, respectively. The result in the assay with B16 and with B16-F10 was Active. Further, the outcome in the assay with HCCLM3 was inactive.

In the case of `CCCCCCCCCCCCC/C=C/[C@@H](O)[C@@H](N)CO[C@H]1O[C@H](CO[C@]2(C(=O)O)C[C@H](O)[C@@H](NC(C)=O)[C@H]([C@H](O)[C@H](O)CO)O2)[C@@H](O)[C@H](O)[C@@H]1O`, the IC50 in the assay with HCT-116 amounted to 182 µM; with K562 it was 148 µM. For the same compound, the result in the assay with B16, in the assay on HCCLM3 and in the assay on B16-F10 was Active.

`CCCCCCCCCCCCC/C=C/[C@@H](O)[C@@H](N)CO[C@@H]1O[C@H](CO[C@]2(C(=O)O)C[C@H](O)[C@@H](NC(C)=O)[C@H]([C@H](O)[C@H](O)CO)O2)[C@H](O)[C@H](O)[C@H]1O`: the IC50 in the assay with HCT-116 is 130 µM; with K562, 206 µM. In addition, the result with B16, in the assay on HCCLM3 and in the assay with B16-F10 was Active.

One may read the IC50 as the concentration that inhibits the measured activity by half. High values mean weaker potency in that assay, low ones greater potency in that assay.

Source of the values: ChEMBL document CHEMBL4480389, “Chemoenzymatically synthesized ganglioside GM3 analogues with inhibitory effects on tumor cell growth and migration” (Eur J Med Chem, 2019).
